One data set concerns human insulin promoter. Kind of data set: Human insulin promoter-GFP transgene assay in T6PNE cells. Format: cell-based. The conditions noted are these: for effect of reported HNF4α ligands on insulin promoter activity: 48 hours, 0.5 μM or 1 μM tamoxifen. Summed up: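 T6PNE cells carry a lentiviral human insulin promoter–GFP transgene. Cells were treated for 48 hours; where stated, tamoxifen was 0.5 or 1 μM and fatty acids 0.12 mM. The green channel was imaged and percent GFP+ cells normalized to total cells per well.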

For another data set, the target named is T1, HNF4α (Homo sapiens, UniProt P41235).
T1 sequence (P41235 1-474): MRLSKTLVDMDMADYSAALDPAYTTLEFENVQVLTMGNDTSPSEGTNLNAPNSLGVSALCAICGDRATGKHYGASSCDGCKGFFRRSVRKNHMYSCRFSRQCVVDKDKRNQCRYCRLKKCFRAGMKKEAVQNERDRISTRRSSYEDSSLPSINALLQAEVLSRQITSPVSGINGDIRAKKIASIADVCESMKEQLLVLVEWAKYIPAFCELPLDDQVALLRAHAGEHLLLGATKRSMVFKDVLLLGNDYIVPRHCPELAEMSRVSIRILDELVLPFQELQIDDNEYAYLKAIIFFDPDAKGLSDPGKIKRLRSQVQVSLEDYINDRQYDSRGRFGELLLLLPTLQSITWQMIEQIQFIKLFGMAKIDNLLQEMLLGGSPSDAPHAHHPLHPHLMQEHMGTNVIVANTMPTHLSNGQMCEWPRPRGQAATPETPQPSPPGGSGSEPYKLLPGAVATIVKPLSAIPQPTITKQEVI
Briefly: DARTS assay in HepG2 cells. Type of data set: binding. The settings on record: HepG2, 20μM, 24hr, subtilisin. An outline of the steps:
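DARTS: HepG2 cells were treated with DMSO or test compound at 20μM for 24hr. Read-out is the ligand-induced change in HNF4α sensitivity to proteolysis.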

For another data set, the target named is T2, HNF4α DNA binding (Homo sapiens, UniProt P41235).
T2 sequence (P41235 1-474): T1 sequence (P41235 1-474)
Kind of data set: HNF4α DNA binding, HNF TransAM ELISA on HepG2 nuclear extracts. Type of data set: cell-based. The settings on record: HepG2 incubated overnight with compound. Summed up:
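HepG2 cells were incubated overnight with test compound. Nuclear protein extracts (5μg) were added to wells bearing an oligonucleotide with an HNF4α binding site. Bound HNF4α was detected with an anti-HNF4α antibody (ELISA). Mean ± SD, n=3 biological replicates; Student's t-test.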
(In an ELISA, binding on a coated surface is turned into a signal by an enzyme label.)

Data set [1] is described as follows: Hepatic microsomal stability. Format: in vitro ADME. The conditions noted are these: after 1.25 h.
A further data set can be described thus: Plasma protein binding. Type of data set: in vitro ADME. The settings on record: after 4 h.
Data set [2] relates to endogenous insulin promoter. Kind of data set: Endogenous insulin mRNA. The settings on record: for effect on endogenous insulin expression / insulin promoter activity: T6PNE cells; for effect of fatty acid on insulin gene expression (quantitative RT-PCR): T6PNE, 1μM tamoxifen, 48 hours. Format: cell-based, human. An outline of the steps:
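Q-PCR of endogenous insulin mRNA in T6PNE cells after 48 h exposure to test compound across a concentration series. For fatty acids, cells got 1μM tamoxifen plus fatty acid or DMSO vehicle for 48 hours before RNA harvest. Insulin mRNA was normalized to GAPDH or 18S rRNA; mean ± SE, n=3.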

Another data set has as its system tumor cell lines. Briefly: Toxicity to tumor cell lines versus cultured primary cells in vitro. Format: cell-based.
Data set [3] concerns modified estrogen receptor (E47MER). Kind of data set: Counterscreen: prevention of E47MER translocation. Format: cell-based.
The next data set deals with PPARα (Homo sapiens, UniProt Q07869). Kind of data set: PPRE-luciferase reporter assay with PPARα co-transfection. Type of data set: cell-based. For orientation: Reporter assays use an easily measured gene product as a stand-in for the process of interest.
PPARα, sequence (Q07869 whole entry, species assumed): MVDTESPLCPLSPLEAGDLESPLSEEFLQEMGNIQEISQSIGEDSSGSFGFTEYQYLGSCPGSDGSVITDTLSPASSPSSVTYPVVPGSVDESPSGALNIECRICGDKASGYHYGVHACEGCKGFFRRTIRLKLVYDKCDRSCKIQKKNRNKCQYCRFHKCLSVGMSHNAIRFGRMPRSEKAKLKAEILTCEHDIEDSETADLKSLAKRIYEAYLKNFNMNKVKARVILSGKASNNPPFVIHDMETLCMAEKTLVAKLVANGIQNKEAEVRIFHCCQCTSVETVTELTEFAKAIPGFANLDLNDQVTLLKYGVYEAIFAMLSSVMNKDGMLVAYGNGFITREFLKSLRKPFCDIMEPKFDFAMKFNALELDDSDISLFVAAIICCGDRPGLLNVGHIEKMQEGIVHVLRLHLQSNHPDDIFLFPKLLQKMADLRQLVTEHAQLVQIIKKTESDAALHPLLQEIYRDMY
Another data set has as its system p57Kip2 expression. Kind of data set: Kip2 mRNA in T6PNE cells. Type of data set: cell-based, human. Summed up:
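Kip2 mRNA in T6PNE cells measured by Q-PCR, normalized to 18s rRNA. Treated and DMSO vehicle cells were compared by Student's t-test.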

For data set [4], the system named is HNF4α gene expression. Briefly: HNF4α mRNA expression in MIN6 cells. Format: cell-based, murine. The settings on record: for effect of fatty acid on HNF4α gene in MIN6: 0.08mM Oleate or 0.02mM Palmitate, 110 days.
The test system of data set [5] is HNF4α gene expression. Briefly: HNF4α mRNA expression in T6PNE cells. Format: cell-based, human.
The nature of a further data set: Plasma stability. Format: in vitro ADME. The settings on record: after 3 h.
The nature of another data set: Solubility. Type of data set: physicochemical.
Another data set addresses PPARδ (Homo sapiens, UniProt Q03181). Briefly: PPRE-luciferase reporter assay with PPARδ co-transfection. Type of data set: cell-based.
In the next data set the target is full-length HNF4α (Rattus norvegicus, UniProt P22449). Kind of data set: Direct binding by quenching of HNF4α aromatic amino acid fluorescence. The settings on record: Hill equation analysis.
full-length HNF4α, sequence (P22449 whole entry): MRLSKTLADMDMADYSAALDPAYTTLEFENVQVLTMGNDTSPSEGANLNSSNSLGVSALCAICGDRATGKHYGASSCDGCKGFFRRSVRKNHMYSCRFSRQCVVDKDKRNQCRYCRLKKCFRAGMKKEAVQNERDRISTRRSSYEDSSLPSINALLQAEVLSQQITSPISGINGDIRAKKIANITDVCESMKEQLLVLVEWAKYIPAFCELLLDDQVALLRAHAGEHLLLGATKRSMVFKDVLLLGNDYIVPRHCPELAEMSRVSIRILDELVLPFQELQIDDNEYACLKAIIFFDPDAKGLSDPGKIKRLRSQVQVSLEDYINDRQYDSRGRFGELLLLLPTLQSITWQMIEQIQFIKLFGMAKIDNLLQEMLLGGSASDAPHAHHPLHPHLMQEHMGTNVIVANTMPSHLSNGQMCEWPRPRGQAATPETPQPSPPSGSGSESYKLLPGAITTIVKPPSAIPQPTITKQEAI
Data set [6] concerns HNF4α gene expression. Briefly: HNF4α mRNA expression in HepG2 cells. Format: cell-based. The settings on record: 48 hours. Summed up: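 HNF4α mRNA in treated HepG2 cells measured by Q-PCR and normalized to 18S rRNA. Differences in expression assessed by Student's t-test.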
A further data set relates to PPARγ. Type of data set: cell-based. The settings on record: PPRE-Luc, HeLa. An outline of the steps: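 HeLa cells were co-transfected with a PPRE-Luc reporter, with or without a PPARγ expression vector, then treated with test compound. Read-out was luciferase activity; mean ± SE, n=3.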
In data set [7] the test system is E47 and PDX-1 binding to the human insulin promoter. Briefly: ChIP of E47 and PDX-1 on the human insulin promoter in T6PNE cells. Format: cell-based. The conditions noted are these: 5μM, 48 hours. An outline of the steps: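 T6PNE cells were given 1μM tamoxifen plus DMSO or 5μM test compound for 48 hours. ChIP used anti-E47 and anti-PDX-1 antibodies, followed by Q-PCR with primers for the E-box and A-box elements of the insulin promoter. Treated and vehicle binding were compared by Student's t-test.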

For another data set, the system named is INS1 and INS2 genes. Kind of data set: Insulin gene mRNA in MIN6 cells after prolonged fatty acid exposure. Type of data set: cell-based, murine. The settings on record: 0.08mM Oleate or 0.02mM Palmitate, 110 days.

This is an account of results in paper PMC3447631 (Chemistry & biology, 2012).

≈ marks a conversion by molar mass, not a printed value.

By IC50 is commonly meant the concentration that gives 50% inhibition. In general, solubility refers to the concentration that dissolves in the medium under given conditions. The low end stands for little dissolved substance, the high end for much dissolved substance.

PPARδ, sequence (Q03181 whole entry, species assumed): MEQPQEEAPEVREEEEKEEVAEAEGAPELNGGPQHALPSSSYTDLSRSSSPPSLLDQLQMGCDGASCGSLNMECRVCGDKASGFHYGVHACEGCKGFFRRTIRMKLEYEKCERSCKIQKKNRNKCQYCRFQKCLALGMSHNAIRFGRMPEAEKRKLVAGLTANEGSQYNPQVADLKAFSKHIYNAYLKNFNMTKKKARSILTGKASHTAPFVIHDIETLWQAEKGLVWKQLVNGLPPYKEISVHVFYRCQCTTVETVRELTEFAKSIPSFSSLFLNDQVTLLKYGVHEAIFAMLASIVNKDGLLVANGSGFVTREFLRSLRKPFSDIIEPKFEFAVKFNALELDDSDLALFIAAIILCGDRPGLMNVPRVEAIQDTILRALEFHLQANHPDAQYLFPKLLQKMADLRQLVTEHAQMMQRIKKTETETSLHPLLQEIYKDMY

As for “3-methyl-2-nitronaphthofuran [Compound 5]”, the “effect of reported HNF4α ligands on insulin promoter activity” value with human insulin promoter was “none of these compounds had consistent and robust effects”.
With `Cc1nc2ccccc2n1Cc1cc([N+](=O)[O-])ccc1O` [BI6018], in the data set with human insulin promoter, the “activity in the insulin promoter assay” value was “inactive”. On HNF4α, the “effect on HNF4α protease sensitivity (DARTS)” value (shortened to “effect … (DARTS)”) is given as “no effect”. Also, at HNF4α DNA binding, the “effect on HNF4α DNA binding” value was “inactive”.
As for `Cc1nc2ccccc2n1S(=O)(=O)c1cc([N+](=O)[O-])ccc1Cl` [BIM5078, 1-(2′-chloro-5′-nitrobenzenesulfonyl)-2-methylbenzimidazole], the “microsomal stability, remaining” value in data set [1] is 32%. For the same molecule, the “binding to plasma proteins, bound” value in “Plasma protein binding” was 98%. In addition, in [2] (Homo sapiens, 48 h, read-out: IC50, inhibition of endogenous insulin expression), the IC50 stood at 930 nM. Moreover, in data set [2], the “effect on endogenous insulin expression / insulin promoter activity” value was “had activity”. In addition, the “toxicity to tumor cell lines in vitro” value with tumor cell lines was “toxic”. For the same molecule, the “estrogenic antagonism / tamoxifen-like activity (E47MER translocation)” value in data set [3] is “passed the counterscreen”. For the same molecule, the “luciferase activity with PPARα co-transfected” value on PPARα is reported as “no change in luciferase activity”. In addition, the “effect on Kip2 expression” value with p57Kip2 expression is “potently decreased”. For the same molecule, the “effect on HNF4α expression in MIN6” value in the data set with HNF4α gene expression [4] (5 hours) is given as “potently repressed”. For the same molecule, the “effect on HNF4α expression in T6PNE” value with HNF4α gene expression [5] (48 hours) was “potently repressed”. The “plasma stability, remaining” value in “Plasma stability” is given as 8%. The molecule further returned a solubility at 18 h in “Solubility” of 0.17 µg/mL (≈ 0.483 µM). Further, the “effect … (DARTS)” value at HNF4α is recorded as “induced altered HNF4α protease sensitivity”. The “luciferase activity with PPARδ co-transfected” value at PPARδ is “no change in luciferase activity”. At full-length HNF4α, the “Hill coefficient of binding” value is reported as 0.9 ± 0.3. Besides, in the data set with HNF4α gene expression [6], the “effect on HNF4α expression in HepG2” value is “potently repressed”. Besides, the “effect on HNF4α DNA binding” value on HNF4α DNA binding is “active but less potent”. Further, in the data set on PPARγ, the “PPRE activation enhanced by co-transfection with PPARγ expression vector” value is reported as approximately 4 fold and the “activity as PPARγ agonist” value is “had activity as PPARγ agonists”. In the data set with PPARγ (without PPARγ expression vector), this molecule yielded a PPRE activation of 2 fold. In addition, in [7], the “association of E47 with the distal (E2) E-box of the insulin promoter” value is “significantly decreased” and the “association of PDX-1 at A-boxes (A1, A3, A5) of the insulin promoter” value was “significantly decreased”.
For `CCCCCS(=O)(=O)NC(=O)c1ccc2nc(C)n(Cc3ccc(Cl)cc3Cl)c2c1` [FK614, reference compound], in [2], the “effect on endogenous insulin expression / insulin promoter activity” value is listed as “no effect”. In addition, the “effect on Kip2 expression” value with p57Kip2 expression is reported as “no effect”. The “effect … (DARTS)” value on HNF4α was “no effect”. For the same molecule, the “Hill coefficient of binding” value on full-length HNF4α was 0.6 ± 0.1. Also, the “effect on HNF4α DNA binding” value on HNF4α DNA binding is “inactive”. In addition, the “activity as PPARγ agonist” value with PPARγ is recorded as “had activity as PPARγ agonists”.
In the case of `CC(C)(CCCCCCCCCCC(C)(C)CC(=O)O)CC(=O)O` [Medica-16, 3,3,14,14-tetramethylhexadecanedioic acid], the “effect of reported HNF4α ligands on insulin promoter activity” value with human insulin promoter is “none of these compounds had consistent and robust effects”.
`CC(=O)O` [acetic]: the “effect of fatty acid on insulin gene expression (quantitative RT-PCR)” value (from here on “effect of fatty acid … (quantitative RT-PCR)”) in data set [2] was “did not have an effect”.
As to `CCCC(=O)O` [butyric], the “effect of fatty acid … (quantitative RT-PCR)” value in data set [2] was “did not have an effect”.
Take `O=[N+]([O-])c1ccc2nc(-c3ccco3)[nH]c2c1` [compound 5816458]: the “estrogenic antagonism / tamoxifen-like activity (E47MER translocation)” value in data set [3] is given as “estrogenic antagonists”.
Turning to `CCCCC/C=C\C/C=C\CCCCCCCC(=O)O` [linoleic acid], in data set [2], the “effect of fatty acid … (quantitative RT-PCR)” value is on record as “inhibited”.
For `CCCCCCCC/C=C\CCCCCCCC(=O)O` [oleate, reference compound], the “effect of fatty acid on HNF4α gene in MIN6” value in the data set on HNF4α gene expression [4] was “inhibited”. The “effect on INS2 gene in MIN6” value in the data set on INS1 and INS2 genes is listed as “inhibited”.
As for `CCCCCCCCCCCCCCCC(=O)O` [palmitate, reference compound], the “effect of fatty acid … (quantitative RT-PCR)” value in data set [2] is given as “dose-dependent decrease”. Moreover, in the data set on HNF4α gene expression [4], the “effect of fatty acid on HNF4α gene in MIN6” value is reported as “inhibited”. Besides, the “effect of fatty acid on HNF4α mRNA levels in T6PNE” value with HNF4α gene expression [5] (48 hour treatment, with tamoxifen) is on record as “significantly inhibited”. Also, in the data set on INS1 and INS2 genes, the “effect on INS2 gene in MIN6” value is “inhibited”.
